Results on 22 compounds are retold here after ChEMBL document CHEMBL2029341, “Synthesis and evaluation of indole-based chalcones as inducers of methuosis, a novel type of nonapoptotic cell death” (J Med Chem, 2012).

Each structure is given as a SMILES string. pIC50: −log10 of the molar value. Active and inactive are the calls of the source. The calls are words filed in the database; no cut-off is given here.

Test [1] concerns U-251. The test can be described thus: Induction of methuosis in human U251 cells assessed as induction of cellular vacuolization at 10 uM after 24 to 48 hrs by phase contrast microscopic analysis. It counts as functional, cell-based. An outline of the steps: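 U251 glioblastoma cells in DMEM with 10% FBS at 37 °C under 5% CO2. Compound added in DMSO at 10 μM one day after plating; vehicle-only controls. Live cells examined by phase-contrast microscopy at 24 and 48 h for phase-lucent cytoplasmic vacuoles, with cell rounding and detachment taken as methuosis hallmarks.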

The subject of test [2] is U-251. The test is described as follows: Cytotoxicity against human U251 cells assessed as reduction of cell viability at 10 uM after 48 hrs by MTT assay relative to control. A general note: Tetrazolium dyes change colour on reduction, which living cells bring about.
For test [3], the system named is U-251. The test can be described thus: Cytotoxicity against human U251 cells assessed as colony formation at 10 uM treated for 48 hrs followed by washout measured after 2 weeks relative to control.
Test [4] relates to U-251. The test can be described thus: Cytotoxicity against human U251 cells assessed as inhibition of colony formation at 10 uM treated for 48 hrs followed by washout measured after 2 weeks relative to control. It counts as functional. An outline of the steps:
(§1)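 U251 cells at 2,500 per 100 mm dish; one day after plating, compound added for 48 h (10 μM, or graded concentrations), then removed and cultures refed every 2 d. Colonies >50 cells counted at two weeks after methanol fixation and crystal violet staining; percent of DMSO control dishes, mean ± S.D. of three dishes.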

For test [5], the system named is U-251. The test is described as follows: Induction of methuosis in human U251 cells assessed as induction of cellular vacuolization at 2.5 to 10 uM after 3 days by phase contrast microscopic analysis. The class given is functional, cell-based.
Test [6] relates to U-251. The test is described as follows: Induction of methuosis in human U251 cells assessed as induction of cellular vacuolization at 2.5 after 3 days by phase contrast microscopic analysis. The class given is functional, cell-based. The essentials: (§2)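 One day after plating, U251 cells given 2.5 μM or 10 μM final compound or DMSO vehicle; live cells viewed by phase-contrast microscopy on three sequential days, without medium change or compound replenishment, for phase-lucent cytoplasmic vacuoles, rounding and detachment.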

The test system of test [7] is U-251. The test is described as follows: Induction of methuosis in human U251 cells assessed as induction of cellular vacuolization at 2.5 uM after 1 to 2 days by phase contrast microscopic analysis. The class given is functional, cell-based. An outline of the steps:
as §2

In test [8] the test system is U-251. The test is described as follows: Cytotoxicity against human U251 cells assessed as inhibition of colony formation at 2 to 10 uM treated for 48 hrs followed by washout measured after 2 weeks relative to control. It counts as functional, cell-based. An outline of the steps:
as §1

For test [9], the system named is U-251. The test can be described thus: Cytotoxicity against human U251 cells assessed as inhibition of colony formation at 5 to 20 uM treated for 48 hrs followed by washout measured after 2 weeks relative to control. The class given is functional, cell-based. The essentials: as §1
In test [10] the test system is U-251. The test can be described thus: Induction of methuosis in human temozolomide-resistant U251 cells assessed as induction of cellular vacuolization at 2.5 to 10 uM after 3 days by phase contrast microscopic analysis. It counts as functional, cell-based.
The subject of test [11] is U-251. The test is described as follows: Cytotoxicity against human U251 cells after 48 hrs by MTT assay. The following applies: U-251, 48 h.
The subject of test [12] is U-251. The test can be described thus: Cytotoxicity against human U251 cells assessed as reduction of cell growth and viability at 2.5 to 10 uM after 3 days by cell counting.
Test [13] deals with U-251. The test can be described thus: Cytotoxicity against human temozolomide-resistant U251 cells assessed as reduction of cell viability at 2.5 to 10 uM after 48 hrs by colony formation assay.

Consider `COc1ccc2[nH]cc(/C=C/C(=O)c3cccnc3)c2c1`, for which the outcome in the test on U-251 [1] was inactive. Also, the Activity in the test on U-251 [2] was determined as 90%. Moreover, the level, % of control at 10 µM with U-251 [3] amounted to 99%.

Consider `COc1ccc2[nH]cc(/C=C/C(=O)c3cnccn3)c2c1`, for which the result in the test on U-251 [1] was inactive. For the same compound, the Activity in the test with U-251 [2] was 88%. For the same compound, in the test with U-251 [3], the level, % of control at 10 µM turned out to be 96%.

In the case of `O=C(/C=C/c1c[nH]c2ccc(OCc3ccccc3)cc12)c1ccncc1`, the result in the test on U-251 [1] was Active. The Activity in the test on U-251 [2] is 56%. For the same compound, in the test with U-251 [3], the level, % of control at 10 µM was determined as 8%.

Turning to `Cc1ccc(C(=O)/C=C/c2c[nH]c3ccccc23)cc1`, in the test on U-251 [1], the result was inactive.

As for `O=C(/C=C/c1c[nH]c2ccccc12)c1ccncc1`, the result with U-251 [1] was Active. Further, the Activity with U-251 [2] is listed as 58%. Also, in the test on U-251 [3], the level, % of control at 10 µM was 22%.

With `Cc1[nH]c2ccc(N=[N+]=[N-])cc2c1/C=C/C(=O)c1ccncc1`, the inhibition entry in the test on U-251 [4] was “Active”.

With `Cc1[nH]c2ccc(OCc3ccc(C(=O)O)cc3)cc2c1/C=C/C(=O)c1ccncc1`, the result with U-251 [1] was inactive. Moreover, the Activity with U-251 [2] was 79%. In the test with U-251 [3], the level, % of control at 10 µM came to 71%.

For the compound `O=C(COc1ccccc1)c1c[nH]c2ccccc12`, the outcome with U-251 [1] was inactive.

Take `Cc1[nH]c2ccc(O)cc2c1/C=C/C(=O)c1ccncc1`: the outcome in the test on U-251 [1] was Active. In addition, the Activity in the test with U-251 [2] was 101%. The level, % of control at 10 µM in the test with U-251 [3] was 43%.

Regarding `O=C(/C=C/c1c[nH]c2ccccc12)c1ccccn1`, in the test on U-251 [1], the result was inactive. Besides, the Activity in the test with U-251 [2] is reported as 96%. For the same compound, in the test with U-251 [3], the level, % of control at 10 µM came out at 53%.

On to `O=C(/C=C/c1c[nH]c2ccccc12)c1ccc(Cl)cc1`, for which the outcome with U-251 [1] was inactive.

With `O=C(/C=C/c1c[nH]c2ccc(O)cc12)c1ccncc1`, in the test with U-251 [1], the result was inactive. In addition, in the test with U-251 [2], the Activity amounted to 107%. Also, in the test on U-251 [3], the level, % of control at 10 µM came to 72%.

For the compound `O=C(NCCc1c[nH]c2ccc(Cl)cc12)c1cccnc1`, in the test with U-251 [1], the result was inactive.

For `COc1ccc(C(=O)/C=C/c2c[nH]c3ccc(Br)cc23)cc1`, the result with U-251 [1] was inactive.

For the compound `COc1ccc2c(c1)c(/C=C/C(=O)c1ccncc1)cn2C`, the outcome in the test with U-251 [1] was Active. Moreover, the Activity with U-251 [2] is 73%. The level, % of control at 10 µM with U-251 [3] is 52%.

Turning to `COc1cc2c(/C=C/C(=O)c3ccncc3)c(C)[nH]c2cc1N=[N+]=[N-]`, the inhibition result in the test with U-251 [4] is “Active”.

Turning to `COc1ccc2[nH]cc(/C=C/C(=O)c3ccncc3)c2c1`, the outcome in the test with U-251 [1] was Active. Further, the Activity in the test with U-251 [2] turned out to be 58%. Also, the level, % of control at 10 µM in the test with U-251 [3] amounted to 2%.

For the compound `Oc1cccc(/N=C/c2c[nH]c3ccccc23)c1`, the result in the test with U-251 [1] was inactive.

With `O=C(/C=C/c1c[nH]c2ccccc12)c1cccnc1`, the result in the test on U-251 [1] was inactive. Moreover, the Activity in the test on U-251 [2] is 72%. Besides, the level, % of control at 10 µM in the test with U-251 [3] was determined as 71%.

As to `Cc1[nH]c2ccccc2c1/C=C/C(=O)c1ccncc1`, the outcome in the test on U-251 [1], in the test with U-251 [5], in the test with U-251 [7], in the test with U-251 [10] and in the test on U-251 [13] was Active. The result with U-251 [6] was inactive. Further, the inhibition result in the test with U-251 [8], in the test on U-251 [9] and in the test on U-251 [12] was “Active” in each case. Further, the pIC50 in the test on U-251 [11] is 5.32. Besides, the Activity with U-251 [2] came to 24%. The level, % of control at 10 µM in the test with U-251 [3] was 8%.

As to `COC(=O)c1ccc(COc2ccc3[nH]c(C)c(/C=C/C(=O)c4ccncc4)c3c2)cc1`, the result with U-251 [1] was inactive. Also, in the test on U-251 [2], the Activity amounted to 79%. In addition, in the test on U-251 [3], the level, % of control at 10 µM was 76%.

Turning to `O=C(/C=C/c1c[nH]c2ccccc12)c1ccccc1`, the result in the test on U-251 [1] was inactive. In the test with U-251 [2], the Activity amounted to 109%. For the same compound, the level, % of control at 10 µM with U-251 [3] is 76%.

What is called pIC50 is the negative decadic logarithm of the IC50, by convention in mol/L.
